According to ChEMBL document CHEMBL1132442, “Preparation and characterization of novel trans-[PtCl(2)(amine)(isopropylamine)] compounds: cytotoxic activity and apoptosis induction in ras-transformed cells” (J Med Chem, 1999):

Experiments:
[1] = test system: HL-60; experiment: Cytotoxicity against human promyelocytic leukemia cell line HL-60 (obtained by MTT assay).; assay type: functional, cell-based
Method in brief: (§1)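 MTT survival assay: compounds added to cultured cells at final 0–200 μM, read 24 h later by absorbance at 520 nm. IC50 from plots of % survival versus concentration (μM). Quadruplicate experiments. Compound stocks 1 mg/mL in PBS, freshly prepared.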

[2] = test system: HeLa; experiment: Cytotoxicity against human cervix epithelial carcinoma cell line HeLa (obtained by MTT assay).; assay type: functional, cell-based; method in brief: as §1
[3] = test system: PAM212; experiment: Cytotoxicity against normal murine keratinocytes Pam212 (obtained by MTT assay).; assay type: functional, cell-based, Mus musculus; method in brief: as §1
[4] = test system: Vero; experiment: Cytotoxicity against […] cell line VERO (obtained by MTT assay).; assay type: functional, cell-based, Chlorocebus sabaeus; method in brief: as §1
[5] = test system: PAM212; experiment: Cytotoxicity against murine keratinocytes transformed with the H-ras oncogene Pam212-ras (cis-DDP resistant) (obtained by MTT assay).; assay type: functional, cell-based, Mus musculus; method in brief: as §1
[6] = test system: Jurkat; experiment: Cytotoxicity against human acute T-cell leukemia cell line JURKAT (obtained by MTT assay).; assay type: functional, cell-based; method in brief: as §1
[7] = test system: Vero; experiment: Cytotoxicity against […] cell line VERO(obtained by MTT assay).; assay type: functional, cell-based, Chlorocebus sabaeus; method in brief: as §1

Row | Substance | IC50 [1] [µM] | IC50 [2] [µM] | IC50 [3] [µM] | IC50 [4] [µM] | IC50 [5] [µM] | IC50 [6] [µM] | IC50 [7] [µM]
1 | Trans-[PtCl2(dimethylamine)isopropylamine)] (tdmaipa) | 17 | 32 | 56 | 47 | 6 | 5 | –
2 | Trans-[PtCl2(butylamine)(isopropylamine)] | 18 | 35 | 71 | – | 21 | 7 | 46
3 | TRANSPLATIN | 50 | 89 | 123 | – | 164 | 22 | 148
4 | Trans-[PtCl2(isopropylamine)(propylamine)] | 20 | 43 | 50 | – | 32 | 5 | 52
5 | CISPLATIN | 25 | 38 | 114 | – | 156 | 7 | 50
